Results collected from several papers.
Compare with care: the assays were run in different laboratories.

| Compound | tested on | test | system | conditions | quantity | value |
| --- | --- | --- | --- | --- | --- | --- |
| COCC1=N[C@@]2(O)[C@H](C(=O)N(C)OC)[C@@H](c3ccccc3)[C@]3(c4ccc(OC)cc4)Oc4cc(OC)cc(OC)c4[C@]23N1 | Vero | cell growth or viability, MTT |  | 24 h | CC50 | > 20 µM |
| COc1ccsc1CNCC[C@@]1(c2ccccn2)CCOC2(CCCC2)C1 |  |  | human, plasma | intravenous, 3 mg, single dose, healthy volunteers, infusion | Vd | 129 L |
| CNC(=O)c1ccc(-c2cnn3ccc(C(=O)N(C)c4ccc(Cl)c(C(=O)O)c4)cc23)cc1 |  |  | female C57BL/6 mouse, plasma | oral, 3 mg/kg/day | Cmax | 1 ng/mL |
| COc1ccc([C@@]23Oc4cc(OC)cc(OC)c4[C@@]24N=C(C2CC2)N[C@@]4(O)[C@H](C(=O)N(C)OC)[C@H]3c2ccccc2)cc1 | Vero | cell growth or viability, MTT |  | 24 h | CC50 | > 20 µM |
| NCCNC(=O)O[C@H]1CCC[C@@]2(C1)OOC1(O2)C2CC3CC(C2)CC1C3 (some centres unmarked) |  |  | male CD-1 mouse, plasma | oral, 10 mg/kg | Cmax | 240 ng/mL |
| CC(O)(CS(=O)(=O)c1ccc(F)cc1)C(=O)Nc1ccc(C#N)c(C(F)(F)F)c1 (centres unmarked) | Vero | cell growth or viability, resazurin |  |  | CC50 | > 100 µM |
| CNC(=O)c1ccc(-c2cnn3ccc(C(=O)N(C)c4ccc(Cl)c(C(=O)OC)c4)cc23)cc1 |  |  | female C57BL/6 mouse, plasma | oral, 1 mg/kg/day | Cmax | 0.1 ng/mL |
| CC(C)(N)CNC(=O)O[C@H]1CCC[C@@]2(C1)OOC1(O2)C2CC3CC(C2)CC1C3 (some centres unmarked) |  |  | male CD-1 mouse, plasma | oral, 10 mg/kg | Cmax | 191 ng/mL |
